A selection follows.
A1 apoptosis 2: A1 inhibitors via caspase activation, primary screen, cell-based, luminescence, HTS, two replicates | caspase activation, % (concentration not given with the values) | MEF A1-2A-BIM cells, caspase-Glo luminescence, 3 h; percent of clofoctol response, DMSO zero | 24,000 tested, under 10 active; in the data active = caspase activation above about 5.9%
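Evaluation: Caspase-3/7 activity from luminescence increase | Assay system: A1-2A-BIM mouse embryonic fibroblasts | Quantity: 2500 MEF cells/well | Medium: RPMI-1640 plus 10% FBS | Detection: Caspase-Glo 3/7 luminescence, 1 h at room temperature | Dosing: 50 nL compound per well, pinned | Timing: Cells settled overnight, compound exposure 3 h at 37 °C, 5% CO2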
Each line names hits and unclear results; the compound was inactive in the other large screens.

O=C(NCCN1CCOCC1)[C@@]1(Cc2ccccc2)N=C(c2ccc(OCCCO)cc2)O[C@H]1c1ccccc1	none
Cc1ccc(S(=O)(=O)Nc2ccc3c(c2)C(=O)N([C@H](C)CO)C[C@H](C)[C@H](CN(C)Cc2ccc(C(F)(F)F)cc2)O3)cc1	none
O=C(CCCCCCC(=O)Nc1ccccc1O)N=NC=C1C=CN(O)C=C1	none
O=C(N/N=C/c1ccccc1C(=O)O)c1ccccc1O	none
CC(C)(C)OC(=O)Nc1cccc(/C=N/NC(=O)c2ccccc2O)c1	none
CC(C)(C)OC(=O)NC1(/C=N/NC(=O)CCCCCC(=O)O)CCCC1	none
O=C(CCCCCC(=O)Nc1ccccc1O)N/N=C/c1ccc(Br)s1	none
CC1=C(C/C=N/NC(=O)c2ccc(C(=O)NO)cc2)C(C)(C)CCC1	none
COC(=O)CCCCCCC(=O)N/N=C/C[C@H](C)CCC=C(C)C	none
COC(=O)CCCCCCC(=O)N/N=C\c1cccnc1Br	none
COc1ccc(/C=N/NC(=O)c2cccc(C(=O)NO)c2)cc1Br	none
C=C/C=C/[C@@H]1C(=C)CN([C@@H](Cc2ccc(N=[N+]=[N-])cc2)C(=O)OC)[C@H]1[C@@H](O)Cc1ccccc1	none
C[C@@H]1CN([C@H](C)CO)C(=O)Cc2cc(NS(=O)(=O)c3cn(C)cn3)ccc2O[C@@H]1CN(C)Cc1ccc(C(=O)Nc2ccccc2N)cc1	none
Cc1ccc(O)c(/C=N/NC(=O)CCCCCC(=O)O)c1	none
O=C(N/N=C/c1cc(Cl)cc(Cl)c1O)c1ccccc1O	none
COCCCNC(=O)[C@@]1(Cc2ccccc2I)c2ccccc2C(=O)N(Cc2ccccc2OC)[C@H]1c1ccc(CO)cc1	none
COC(=O)c1ccc([C@@H]2C=C(C(=O)O)O[C@H](OCCCCO)C2)cc1	none
O=C(CCCCCC(=O)N/N=C/c1c(F)c(F)c(F)c(F)c1F)NO	none
COc1cc(/C=N/NC(=O)c2ccccc2O)c(Br)cc1O	none
[N-]=[N+]=NCC(=O)N1CCC2(CC1)C(=O)NCN2c1ccccc1	none
COC(=O)CCCCCCC(=O)N/N=C/c1c(O)ccc2ccccc12	none
O=C(N/N=C/c1c(O)ccc2ccccc12)c1ccccc1O	none
CN1C(=O)[C@@H]2[C@@H](CC(COc3ccccc3)=C3[C@@H](CCc4ccccc4)OB(O)C[C@@H]32)C1=O	none
CC(C)=CCC[C@H](C)C/C=N/NC(=O)CCCCCC(=O)O	none
COc1ccc(/C=N/NC(=O)CCCCCCC(=O)Nc2ccccc2O)c(OC)c1	none
COC(=O)C(CC#Cc1ccc2c(c1)[C@]1(C(=O)N2)[C@H](c2ccc(O)cc2)N2[C@H](c3ccccc3)[C@H](c3ccccc3)OC(=O)[C@H]2[C@@H]1C(=O)O)C(=O)OC	none
O=C(N/N=C/c1ccc(Br)o1)c1ccccc1O	none
C[C@@H]1CCCCO[C@@H](CN(C)C(=O)Nc2ccccc2)[C@@H](C)CN([C@@H](C)CO)C(=O)c2cc(NC(=O)CCC(F)(F)F)ccc2O1	none
O=C(CCCCCC(=O)Nc1ccccc1O)N/N=C/c1ccc(S(=O)(=O)O)o1	none
COC(=O)C(CC#Cc1ccc2c(c1)[C@]1(C(=O)N2)[C@H](c2ccccc2OCCO)N2[C@H](c3ccccc3)[C@H](c3ccccc3)OC(=O)[C@H]2[C@@H]1C(=O)O)C(=O)OC	none

Screens deposited in PubChem by Broad Institute.
